Converted amounts (≈) assume the structure as drawn. The source made the active and inactive calls. The rule behind the calls is not given here.
What was measured:
MDA-MB-435 = assay: Cytotoxicity against human MDA-MB-435 cells assessed as reduction in cell growth incubated for 72 hrs; type: functional, cell-based; conditions: MDA-MB-435, 72 h
How it was run: (§1)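 Cells grown in RPMI 1640 with 10% FBS, penicillin and streptomycin at 37 °C, 5% CO2. Log-phase cells trypsinized, washed twice, seeded at about 5,000 per well and left overnight. Compounds in DMSO added for 72 h at 37 °C. Viability read by MTS-type absorbance assay (CellTiter 96 AQueous One). IC50 in μM relative to DMSO control. Vinblastine as positive control.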

Aspergillus niger = assay: Antimicrobial activity against Aspergillus niger incubated for 4 days by broth microdilution method; type: functional
How it was run: (§2)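 Broth microdilution in 1/10-strength BHIB+S; 2-fold compound dilution series inoculated with cell suspension. Incubated 4 days; growth scored visually by turbidity. MIC taken as lowest concentration with no turbidity relative to negative control. Each compound run in triplicate.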

[1] = system: Mycolicibacterium smegmatis; assay: Antimicrobial activity against Mycobacterium smegmatis incubated for 4 days by broth microdilution method; type: functional; how it was run: as §2
Escherichia coli = assay: Antimicrobial activity against Escherichia coli incubated for 4 days by broth microdilution method; type: functional; how it was run: as §2
Staphylococcus aureus = assay: Antimicrobial activity against Staphylococcus aureus incubated for 4 days by broth microdilution method; type: functional; how it was run: as §2
Candida albicans = assay: Antimicrobial activity against Candida albicans incubated for 4 days by broth microdilution method; type: functional; how it was run: as §2
HT-29 = assay: Cytotoxicity against human HT-29 cells assessed as reduction in cell growth incubated for 72 hrs; type: functional, cell-based; conditions: HT-29, 72 h; how it was run: as §1

| Compound | IC50 (MDA-MB-435) | MIC (Aspergillus niger) | MIC [1] | MIC (Escherichia coli) | MIC (Staphylococcus aureus) | MIC (Candida albicans) | IC50 (HT-29) | MIC (Aspergillus niger; 96 h) | MIC ([1]; 96 h) | MIC (Escherichia coli; 96 h) | MIC (Staphylococcus aureus; 96 h) | MIC (Candida albicans; 96 h) |
| --- | --- | --- | --- | --- | --- | --- | --- | --- | --- | --- | --- | --- |
| O=C1c2c(O)cc(O)cc2OC[C@H]1Cc1ccc(O)c(O)c1 | > 20 µM | inactive | inactive | inactive | inactive | inactive | > 20 µM |  |  |  |  |  |
| COc1cc(/C=C/C(=O)NCCc2ccc(O)cc2)ccc1O [N-TRANS-FERULOYL TYRAMINE] | > 20 µM | inactive | inactive | inactive | inactive | inactive | > 20 µM |  |  |  |  |  |
| COc1c(O)c(O)c2c(c1OC)OC[C@@H](Cc1ccc(O)cc1)C2=O | > 20 µM | inactive | inactive | inactive | inactive | inactive | > 20 µM |  |  |  |  |  |
| O=C1c2c(O)cc(O)cc2OC[C@H]1Cc1ccc(O)cc1 | > 20 µM |  |  |  |  |  | > 20 µM | > 125 mg/L | 63 mg/L (≈ 220 µM) | > 125 mg/L | > 125 mg/L | > 125 mg/L |
| COc1cc(O)c2c(c1O)OC[C@@H](Cc1ccc(O)cc1)C2=O | > 20 µM | inactive | inactive | inactive | inactive | inactive | > 20 µM |  |  |  |  |  |
| C[C@@H]1[C@H](O)[C@@H](C)/C=C/C=C/C=C/C=C/C=C/C=C/C=C/[C@H](O[C@@H]2O[C@H](C)[C@@H](O)[C@H](N)[C@@H]2O)C[C@@H]2O[C@](O)(C[C@@H](O)C[C@@H](O)[C@H](O)CC[C@@H](O)C[C@@H](O)CC(=O)O[C@H]1C)C[C@H](O)[C@H]2C(=O)O [AMPHOTERICIN B] |  |  |  |  |  |  |  | 31 mg/L (≈ 33.5 µM) |  |  |  | 16 mg/L (≈ 17.3 µM) |
| O=C1/C(=C/c2ccc(O)cc2)COc2cc(O)cc(O)c21 | > 20 µM | inactive | inactive | inactive | inactive | inactive | > 20 µM |  |  |  |  |  |
| CC1(C)S[C@@H]2[C@H](NC(=O)[C@H](N)c3ccccc3)C(=O)N2[C@H]1C(=O)O [AMPICILLIN] |  |  |  |  |  |  |  |  |  | 8 mg/L (≈ 22.9 µM) |  |  |
| COc1cc(O)c2c(c1)OC[C@@](O)(Cc1ccc(O)cc1)C2=O | > 20 µM | inactive | inactive | inactive | inactive | inactive | > 20 µM |  |  |  |  |  |
| COc1c(O)cc(O)c2c1OC/C(=C\c1ccc(O)cc1)C2=O | > 20 µM |  |  |  |  |  | > 20 µM | > 48 mg/L | 24 mg/L (≈ 76.4 µM) | > 48 mg/L | > 48 mg/L | > 48 mg/L |
| COc1ccc(C[C@@H]2COc3c(OC)c(OC)cc(O)c3C2=O)cc1O | 1.1 µM | inactive | inactive | inactive | inactive | inactive | 17.3 µM |  |  |  |  |  |
| CC[C@]1(O)C[C@@H]2CN(CCc3c([nH]c4ccccc34)[C@@](C(=O)OC)(c3cc4c(cc3OC)N(C)[C@H]3[C@@](O)(C(=O)OC)[C@H](OC(C)=O)[C@]5(CC)C=CCN6CC[C@]43[C@@H]65)C2)C1 [VINBLASTINE] | 0.0005 µM |  |  |  |  |  | 0.0045 µM |  |  |  |  |  |
| COc1cc(O)c2c(c1OC)OC/C(=C\c1ccc(O)c(O)c1)C2=O | 4.6 µM |  |  |  |  |  | > 20 µM | > 93 mg/L | 47 mg/L (≈ 137 µM) | > 93 mg/L | 93 mg/L (≈ 270 µM) | > 93 mg/L |
| COc1ccc(C[C@@H]2COc3cc(O)cc(O)c3C2=O)cc1O | 1 µM |  |  |  |  |  | > 20 µM | > 138 mg/L | 17 mg/L (≈ 53.7 µM) | > 138 mg/L | > 138 mg/L | > 138 mg/L |
| O=C(O)c1cn(C2CC2)c2cc(N3CCNCC3)c(F)cc2c1=O [CIPROFLOXACIN] |  |  |  |  |  |  |  |  | 2 mg/L (≈ 6.04 µM) |  |  |  |
| CS/C=C/C(=O)OC[C@H](O)c1ccccc1 | > 20 µM | inactive | inactive | inactive | inactive | inactive | > 20 µM |  |  |  |  |  |
| CN[C@H](CC(C)C)C(=O)N[C@H]1C(=O)N[C@@H](CC(N)=O)C(=O)N[C@H]2C(=O)N[C@H]3C(=O)N[C@H](C(=O)N[C@H](C(=O)O)c4cc(O)cc(O)c4-c4cc3ccc4O)[C@H](O)c3ccc(c(Cl)c3)Oc3cc2cc(c3O[C@@H]2O[C@H](CO)[C@@H](O)[C@H](O)[C@H]2O[C@H]2C[C@](C)(N)[C@H](O)[C@H](C)O2)Oc2ccc(cc2Cl)[C@H]1O [VANCOMYCIN] |  |  |  |  |  |  |  |  |  |  | 0.25 mg/L (≈ 0.173 µM) |  |
| COc1cc2c(cc1O)C[C@]21COc2cc(O)cc(O)c2C1=O | > 20 µM | inactive | inactive | inactive | inactive | inactive | > 20 µM |  |  |  |  |  |
| COc1cc2c(c(O)c1O)C(=O)[C@H](Cc1ccc(O)cc1)CO2 | > 20 µM | inactive | inactive | inactive | inactive | inactive | > 20 µM |  |  |  |  |  |
| COc1cc(O)c2c(c1OC)OC[C@@H](Cc1ccc(O)c(O)c1)C2=O | > 20 µM | inactive | inactive | inactive | inactive | inactive | > 20 µM |  |  |  |  |  |
| COc1cc(O)c2c(c1OC)OC[C@@H](Cc1ccc(O)cc1)C2=O | > 20 µM | inactive | inactive | inactive | inactive | inactive | > 20 µM |  |  |  |  |  |
| COc1cc(O)c2c(c1OC)OC/C(=C\c1ccc(O)cc1)C2=O | 13.2 µM | inactive | inactive | inactive | inactive | inactive | > 20 µM |  |  |  |  |  |
| COc1cc(O)c2c(c1OC)OCCC2=O | > 20 µM | inactive | inactive | inactive | inactive | inactive | > 20 µM |  |  |  |  |  |

From ChEMBL document CHEMBL3593169, “Cytotoxic Homoisoflavones from the Bulbs of Bellevalia eigii” (J Nat Prod, 2015)
